According to the array DNA melting data of Ke et al. (doi:10.1101/2024.01.08.574731):

What was measured:
[1] = folding enthalpy; higher = less favourable; fluorescence melt of hairpins on a sequencing array, two-state fit; conditions: sodium 0.088 M
Procedure, shortened: (§1)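 With Cy3 and quencher oligos annealed, library hairpins on a sequenced MiSeq flow cell were imaged for Cy3 fluorescence in 50 mM Na-HEPES pH 8.0, 25 mM NaCl, in 2.5 °C steps up to 60 °C. Melting temperature and folding enthalpy were derived from bootstrapped two-state fits of signals normalised to pre-quench Cy3 and to control constructs. Four replicates were combined by inverse variance, with fitted temperatures raised by 9.35 °C to match UV melts.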

[2] = melting temperature; fluorescence melt of hairpins on a sequencing array, two-state fit, raised by 9.35 °C to match UV melts; conditions: sodium 0.088 M
Procedure, shortened: as §1

Sequence	folding enthalpy [1] [kcal/mol]	Tm [2] [°C]
GGATTGGGAAACCGATTC (.((.((....)).)).)	-19.9	31.6
CGCCGCCGGAAACGGGCG (((..(((....))))))	-16.5	51.9
GATGTGGGAAACTGCATC ((((..(....)..))))	-27.1	36.1
GATCATTCGAATGATC ((((((....))))))	-46.8	50.5
GCTGAGCGAAAGCACTGC ((.(.((....)).).))	-20	49.5
GATCTTGAGAAGATC ((((((...))))))	-19.9	39.6
GCATTCGAAAGAACTGC ((((((....))).)))	-28.2	34.9
GCAATTGGAAACAGTTGC ((((.((....)).))))	-33.3	47
GGGGAGCGAAAGCTTCCC (((.(((....))).)))	-36.5	68.2
GACTAAGGAAACCTAGTC (((((.(....).)))))	-25.7	35.6
GCGTAAGCACGC ((((....))))	-9.59	59.6
GATCTTTACTAAGATC ((((((....))))))	-38	45
GTGTATCGAAAGATCAC (((.(((....))))))	-29.4	46
GGAAGCCGAAAGGCCTCC (((.(((....))).)))	-20.2	48.4
GCCAGGCGAAAGCCTTGC ((.((((....)))).))	-20	56.9
GATCATTTAATGATC ((((((...))))))	-27.6	48
GATCCGCGATCGGATC ((((((....))))))	-28.8	57.4
GGGGTTCCGAAAGGACCC (((..(((....))))))	-32.6	56.2
GATCTTTGAAAGATC ((((((...))))))	-25.8	38.1
GTGCGGGGAAACCTGCGC (.((.((....)).)).)	-26.7	51.9
GATCCGACTGCGGATC ((((((....))))))	-48.8	56.1
GGCAACGAAAGTTGGCC ((((((....))).)))	-18.7	64
GCTTAGTCGAAAGACAGC (((..(((....))))))	-17.2	40.3

Sequence	folding enthalpy [1] [kcal/mol]	Tm [2] [°C]
GATCCGTGGCCGGATC ((((((....))))))	-39.1	57.7
GGTGGTCGAAAGACTACC (((.(((....))).)))	-43.2	57
GATCTATCAATAGATC ((((((....))))))	-33.6	42.8
GCGAGTTCGAAAGAACGC (((..(((....))))))	-11.8	49.5
GGAATCGAAAGATTTCC ((((((....))).)))	-27	41.5
GTGCATGGAAACATACAC (((.(((....))).)))	-35	39.3
GGAGGTCGAAAGACTTCC (((.(((....))).)))	-37.5	53.5
GTGGCCGAAAGGCGCAC ((((((....))).)))	-13.9	56.3
GGCACCGAAAGGTTCGCC ((((((....)))..)))	-20	47.7
GTCCAAGAAATTGGAC ((((((....))))))	-26.5	53
GGTAAGCGAAAGCTGACC (((.(((....))).)))	-26.2	58.4
GGAACGCGAAAGCGATCC (((.(((....))).)))	-27.4	59
GATCTGGGGGCAGATC ((((((....))))))	-41	51
GTCGACGAAAGTCAAGAC ((((((....)))..)))	-20.4	43.8
GGTCGTGGAAACACGGCC ((.((((....)))).))	-56.7	61.8
GGTCGTGGAAACGCGACC (((((.(....).)))))	-50.9	60
GTTTGCGAAAGCAGGAAC ((((((....)))..)))	-10.3	30.7
GCTCCTCGAAAGAGTAGC (((.(((....))).)))	-32.1	45.5
GTATGCCCGAAAGGGTAC (((..(((....))))))	-8.06	31.2
GCAATGCGAAAGCACAGC ((..(((....)))..))	-14.9	34.3
GGTCATGGAAACATGGCC ((.((((....)))).))	-60.3	54.5
GATCCCCGTGGGATC ((((((...))))))	-27.8	65.2
GGTTCTCGAAAGAGACC (((.(((....))))))	-20.9	49.7

Sequence	folding enthalpy [1] [kcal/mol]	Tm [2] [°C]
GATGAAGCGAAAGCTATC (((..(((....))))))	-10.4	28.4
GGTGATCGAAAGATGACC (((.(((....))).)))	-33.4	47.9
GCGAATCTTCGC ((((....))))	-28	52.8
GATCGTAATCACGATC ((((((....))))))	-45.7	53.2
GCCTCTCCGAAAGGAGGC (((..(((....))))))	-12.4	52.9
GATCGTGGCAACGATC ((((((....))))))	-32.8	67.6
AGAATCCGAAAGGCTTCT ((((.((....)).))))	-27.3	35.6
GATCAAATCTTGATC ((((((...))))))	-27.8	42
GTTGGGCGAAAGCCAAC (((.(((....))))))	-17.5	53
GGTGTTCCGAAAGGAACC (((..(((....))))))	-9.16	47.7
CGACACGGAAACGTCTCG (((.(((....))).)))	-26.8	35.9
GATCAGCGGGCTGATC ((((((....))))))	-38.8	63.8
GCGCTGCGAAAGCAATGC ((..(((....)))..))	-18	47.8
GCTCTGGGAAACTAGAGC (((((.(....).)))))	-51	49.7
GATCACCCAGGTGATC ((((((....))))))	-35.7	61.6
GTTTGCGGAAACACAAAC (((((.(....).)))))	-34.2	42.1
GTGAGTGGAAACATTCGC (.((.((....)).)).)	-16.4	33.4
GCAGAGCGAAAGCTGGGC ((..(((....)))..))	-19.6	50.7
GATCGAGGAGTCGATC ((((((....))))))	-40.2	53.7
CGCCTCGGAAACGATGCG (((.(((....))).)))	-48	49.9
CGTGACGGAAACGTACG (((.(((....))))))	-25.3	42.5
GTCTGAGCGAAAGCTGAC (((..(((....))))))	-17.6	41.2
GGGGCCGAAAGGCGTCCC ((((((....)))..)))	-13.5	53.5
